Source: ChEMBL document CHEMBL1127289, “DNA-directed alkylating agents. 6. Synthesis and antitumor activity of DNA minor groove-targeted aniline mustard analogues of pibenzimol (Hoechst 33258)” (J Med Chem, 1994)
Calls of active or inactive are those of the source.

Assays:
Mus musculus [1] = species on record: Mus musculus; test: Tested for percentage increase in lifespan of drug-treated tumor-bearing animals when treated at optimal dose; NA=Inactive; format: functional, organism-based
How it was run: (§1)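 P388 leukemia: 10^6 tumor cells inoculated intraperitoneally. 24 h later (day 1), a single intraperitoneal dose in 0.1 mL of 30% v/v EtOH/water. The optimal dose is given in mg/kg. ILS is the percentage increase in lifespan at the optimal dose; ILS > 20% is considered significant. Groups of 6 animals, with long-term survivors counted.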

Nucleic Acid [2] = test: (§2) Intrinsic association constant for reversible binding of compounds to calf thymus DNA at 20 degree C; format: nucleic-acid assay; settings: Bos taurus
P388 = test: Concentration of the drug to inhibit wild type P388 murine leukemia cell growth in culture; format: functional, cell-based; settings: Mus musculus
How it was run: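 P388 cells maintained in log phase in RPMI 1640 with 10% fetal calf serum. Drug present throughout 72 h growth. Final density read by a modified MTT method. IC50 is the nominal concentration reducing cell density to 50% of controls, with eight control cultures per plate.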

Mus musculus [3] = test: Tested for the intraperitoneal optimal dose of 0.1 mL in tumor cells; format: functional; how it was run: as §1
CHO-AA8 [4] = test: Concentration of the drug to inhibit chinese hamster ovary derived cell (AA8) growth in culture; format: functional, cell-based; settings: Cricetulus griseus
How it was run: (§3)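 AA8 (wild-type) and UV4 (mutant) lines maintained in log phase in Alpha MEM with 10% fetal calf serum. Drug exposure for 18 h, ended by three washes in fresh medium, then a further 72 h growth. Cell density read by methylene blue staining. IC50 is the nominal concentration giving 50% of control density, with eight controls per plate. HF = IC50(AA8)/IC50(UV4).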

CHO-AA8 [5] = test: (§4) Hypersensitivity factor(HF) was determined as ratio of IC50(AA8) to IC50(UV4); format: functional, Cricetulus griseus; how it was run: as §3
Mus musculus [6] = species on record: Mus musculus; test: Tested for percentage increase in lifespan of drug-treated tumor-bearing animals when treated at optimal dose; format: functional; how it was run: as §1
[7] = as §4; format: functional; how it was run: as §3
Nucleic Acid [8] = test: as §2; format: functional; parameters: scale not given here; settings: Bos taurus
Mus musculus [9] = species on record: Mus musculus; test: Tested for percentage increase in lifespan of drug-treated tumor-bearing animals when treated at optimal dose; Inactive; format: functional, organism-based; how it was run: as §1

Row | Structure (SMILES) | ILS (Mus musculus [1]) | DNA binding (Nucleic Acid [2]) | IC50 (P388) | OD (Mus musculus [3]) | IC50 (CHO-AA8 [4]) | Ratio (CHO-AA8 [5]) | ILS (Mus musculus [6]) | Ratio [7] | DNA binding (Nucleic Acid [8]) | ILS (Mus musculus [9])
1 | CN1CCN(c2ccc3[nH]c(-c4ccc5[nH]c(-c6ccc(O)cc6)nc5c4)nc3c2)CC1 [HOECHST 33258] | inactive | 1.82 log M-1 | 1200 nM | 20 mg/kg |  |  |  |  |  | 
2 | CCN(CCCl)c1cc(CN(C)C)cc(NC(=O)c2ccc(C(=O)Nc3cc(CN(C)C)cc(N(CC)CCCl)c3)cc2)c1 |  |  | 7000 nM |  |  |  |  |  |  | 
3 | CN1CCN(c2ccc3[nH]c(-c4ccc5[nH]c(-c6ccc(N(CCCl)CCCl)cc6)nc5c4)nc3c2)CC1 |  | 7.52 log M-1 | 800 nM | 30 mg/kg | 1680 nM | 24 | 106% |  |  | 
4 | CN1CCN(c2ccc3[nH]c(-c4ccc5[nH]c(CCCCCCc6ccc(N(CCCl)CCCl)cc6)nc5c4)nc3c2)CC1 |  |  | 60 nM | 8.9 mg/kg | 400 nM |  | 23% | 20 | 3.89 M⁻¹ | 
5 | CCN(CC)c1ccc(-c2nc3cc(-c4nc5cc(N6CCN(C)CC6)ccc5[nH]4)ccc3[nH]2)cc1 |  | 6.24 log M-1 | 1200 nM | 20 mg/kg | 10000 nM | 1.5 | 50% |  |  | 
6 | CN1CCN(c2ccc3[nH]c(-c4ccc5[nH]c(CCCc6ccc(N(CCCl)CCCl)cc6)nc5c4)nc3c2)CC1 |  |  | 20 nM | 5.9 mg/kg | 1320 nM |  |  | 46 | 4.55 M⁻¹ | inactive
7 | CN1CCN(c2ccc3[nH]c(-c4ccc5[nH]c(-c6ccc(N(C)CCCl)cc6)nc5c4)nc3c2)CC1 |  |  | 500 nM | 30 mg/kg | 5750 nM |  | 86% | 14 |  | 
8 | CN1CCN(c2ccc3[nH]c(-c4ccc5[nH]c(CCc6ccc(N(CCCl)CCCl)cc6)nc5c4)nc3c2)CC1 |  |  | 10 nM | 3.9 mg/kg | 330 nM |  | 52% | 47 | 6.3 M⁻¹ | 
9 | CN1CCN(c2ccc3[nH]c(-c4ccc5[nH]c(Cc6ccc(N(CCCl)CCCl)cc6)nc5c4)nc3c2)CC1 |  |  | 850 nM | 13.3 mg/kg | 1500 nM |  | 71% | 59 | 6.73 M⁻¹ | 
